Reference: ChEMBL document CHEMBL3098078, “Design, Synthesis, and Antiviral Evaluation of Chimeric Inhibitors of HIV Reverse Transcriptase” (ACS Med Chem Lett, 2013)
The source made the active and inactive calls. The rule behind the calls is not given here.

Legend:
[1] = (§1) Cytotoxicity against human MT2 cells after 5 days by MTT assay; type: cell-based; settings: MT2 cells
Procedure, shortened: (§2)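 MT-2 cells infected with HIV-1 IIIB are read by MTT assay following a previously published protocol. Inhibition of viral replication gives EC50, and the cytotoxicity read-out gives CC50.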

[2] = target: Human immunodeficiency virus type 1 reverse transcriptase (Human immunodeficiency virus 1) (UniProt Q72547); assay: Binding affinity to HIV-1 6His-tagged reverse transcriptase p66/p51 assessed as compound incorporation into D23/D36 primer/template at 50 uM after 60 mins by PAGE analysis in presence of MgCl2
Procedure, shortened: (§3)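 Single-turnover incorporation by HIV-1 RT of the chimeric triphosphate as substrate, using radiolabeled D23/D36 primer/template (template base pairs with TTP). Reactions are sampled at a 0 time point, and a negative control lacks Mg2+. Products are resolved by gel electrophoresis to detect an elongated primer band. A mispaired D23/D36B primer/template (dC opposite template dGMP) serves as a comparison.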

[3] = target: Human immunodeficiency virus type 1 reverse transcriptase (Human immunodeficiency virus 1) (UniProt Q72547); assay: Ratio of d4T IC50 to compound IC50 for HIV-1 6His-tagged reverse transcriptase p66/p51
[4] = target: Human immunodeficiency virus type 1 reverse transcriptase (Human immunodeficiency virus 1) (UniProt Q72547); assay: Binding affinity to HIV-1 6His-tagged reverse transcriptase p66/p51 assessed as compound incorporation into D23/D36 primer/template at 50 uM after 60 mins by PAGE analysis; procedure, shortened: as §3
[5] = target: Human immunodeficiency virus type 1 reverse transcriptase (Human immunodeficiency virus 1, UniProt Q72547); assay: Inhibition of HIV-1 6His-tagged reverse transcriptase p66/p51-mediated TTP incorporation into D23/D36 primer/template preincubated for 15 mins followed by D23/D36 primer/template and TTP addition measured after 15 mins by PAGE analysis
Procedure, shortened: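 Steady-state competition assay measuring inhibition of HIV-1 RT-catalysed TTP incorporation opposite template A into radiolabeled D23/D36 primer/template. Products are resolved on gel across increasing inhibitor concentrations, with a reference NNRTI positive control at 250 nM. Percent RT activity loss is plotted against inhibitor concentration to derive IC50.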

[6] = test system: Human immunodeficiency virus 1; assay: Antiviral activity against HIV1 3B infected in human MT2 cells after 5 days by MTT assay; type: functional, organism-based
Procedure, shortened: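 HIV-1 IIIB replication in MT-2 cell culture, with MTT read-out following a previously published protocol. The nucleoside form was tested. d4T and ddC (NRTI) and TMC120 (NNRTI) were run alongside as positive controls.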

[7] = test system: Human immunodeficiency virus 1; assay: Ratio of d4T EC50 to compound EC50 for HIV1 3B infected in human MT2 cells; type: functional
MT2 = assay: as §1; type: cell-based; settings: mt2, 120 h; procedure, shortened: as §2
[8] = Selectivity index, ratio of CC50 for human MT2 cells to EC50 for HIV1 3B; type: toxicity, cell-based; settings: read-out: Ratio CC50/EC50

Row | SMILES | CC50 at 120 h [1] [nM] | Activity [2] | Ratio IC50 [3] | IC50 [5] [nM] | Ratio EC50 [7] | selectivity ratio [8] | other results
1 | Cc1cc(C)c(Nc2ccnc(Nc3ccc(C#N)cc3)n2)c(C)c1 [DAPIVIRINE] | 1900 |  |  |  |  |  | 
2 | Cc1cc(C#CCCCCCCCC(=O)NCc2cn([C@H]3C[C@H](O)[C@@H](COP(=O)(O)OP(=O)(O)OP(=O)(O)O)O3)c(=O)[nH]c2=O)cc(C)c1Oc1ccnc(Nc2ccc(C#N)cc2)n1 |  | Active | 2000 | 6 |  |  | Activity [4]: inactive
3 | Cc1cn([C@H]2C=C[C@@H](CO)O2)c(=O)[nH]c1=O [STAVUDINE] | 2200 |  |  |  |  |  | EC50 ([6]; Human immunodeficiency virus 1, 3B, MT2, 120 h): 3600 nM
4 | Cc1cc(C#CCCCCCCCC(=O)NCc2cn([C@H]3C[C@H](O)[C@@H](CO[PH](=O)O)O3)c(=O)[nH]c2=O)cc(C)c1Oc1ccnc(Nc2ccc(C#N)cc2)n1 |  | inactive | 3000 | 4.3 | 16 | 27 | Activity (MT2): Toxic; Activity [6]: Active
5 | Cc1cc(C#CCCCCCCCC(=O)NCc2cn([C@H]3C[C@H](O)[C@@H](CO)O3)c(=O)[nH]c2=O)cc(C)c1Oc1ccnc(Nc2ccc(C#N)cc2)n1 |  |  |  |  | 30 | 18 | 
6 | Nc1ccn([C@H]2CC[C@@H](CO)O2)c(=O)n1 [ZALCITABINE] | 4000 |  |  |  |  |  | 
